Data on four compounds can be found in ChEMBL document CHEMBL4622968, “Discovery of [1,2,4]triazolo[4,3-a]pyridines as potent Smoothened inhibitors targeting the Hedgehog pathway with improved antitumor activity in vivo” (Bioorg Med Chem, 2020).

Each structure is given as a SMILES string. Activity calls are given as the source filed them. The calls are words filed in the database; no cut-off is given here. Bounds are passed on as bounds.

Series [1] has as its system T47D. The series can be described thus: Antiproliferation activity against human T47D cells assessed as reduction in cell viability incubated for 72 hr by MTT assay. Format: functional, cell-based. The method, boiled down: (§1)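 MTT assay. Cells were plated overnight and exposed to a range of concentrations for 72 h. MTT was then added for 4 h and absorbance read at 570 nm. Inhibition% = [(control − compound)/(control − blank)] × 100. IC50 was fitted from the curves. Mean ± S.D. of 3–5 separate experiments. RPMI 1640 + 10% FBS; MCF10A in DMEM/F12 with 5% horse serum, EGF, hydrocortisone, insulin and cholera toxin.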
(In general: Tetrazolium assays rely on reduction of a dye to a coloured formazan, in cell work by metabolically active cells.)

Series [2] in a line: Inhibition of hedgehog pathway in mouse NIH/3T3 cells harboring GRE-Luc assessed as inhibition of SAG-induced Hh signaling pathway by dual luciferase reporter gene assay. Format: cell-based. The note with it: NIH3T3. Put shortly: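 NIH3T3 cells co-transfected with 8×3' Gli-BS-delta51-Luc II firefly reporter and pRL-TK Renilla plasmid; after 24 h treated with compounds plus SAG (pathway activator). Gli luciferase normalized to Renilla (dual-luciferase read-out); IC50 = concentration halving normalized signal; mean ± S.D. of 3–5 separate experiments.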
For orientation: In a reporter assay the amount or activity of a reporter protein is the signal.

For series [3], the system named is MDA-MB-468. The series is described as follows: Antiproliferation activity against human MDA-MB-468 cells assessed as reduction in cell viability incubated for 72 hr by MTT assay. Format: functional, cell-based. As to conditions: MDA-MB-468, 72 h. Put shortly:
as §1

In series [4] the test system is MDA-MB-231. The series is described as follows: Antiproliferation activity against human MDA-MB-231 cells assessed as reduction in cell viability incubated for 72 hrs measured after 4 hrs by MTT assay. Format: functional, cell-based. Put shortly:
as §1

The subject of series [5] is MCF7. The series is described as follows: Antiproliferation activity against human MCF7 cells assessed as reduction in cell viability incubated for 72 hrs by MTT assay. As to conditions: MCF7, 72 h. Type of series: functional, cell-based. The method, boiled down: as §1
The test system of series [6] is A549. The series can be described thus: Antiproliferation activity against human A549 cells assessed as reduction in cell viability incubated for 72 hrs by MTT assay. The note with it: A549, 72 h. Format: functional, cell-based. Put shortly:
as §1

The test system of series [7] is U-251. The series is described as follows: Antiproliferation activity against human U251 cells assessed as reduction in cell viability incubated for 72 hrs by MTT assay. Format: functional, cell-based. As to conditions: U-251, 72 h. Put shortly: as §1
For series [8], the system named is AN3-CA. The series can be described thus: Antiproliferation activity against human AN3CA cells assessed as reduction in cell viability incubated for 72 hr by MTT assay. Format: functional, cell-based. The method, boiled down: as §1
In series [9] the test system is HeLa. The series is described as follows: Antiproliferation activity against human HeLa cells assessed as reduction in cell viability incubated for 72 hrs by MTT assay. Type of series: functional, cell-based. The method, boiled down:
as §1

For series [10], the target named is T1, Protein smoothened (Homo sapiens, UniProt Q99835). The series can be described thus: Binding affinity to recombinant human Smo receptor assessed as association rate constant by SPR analysis. The method, boiled down:
(§2)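 Surface plasmon resonance with recombinant Smo protein, run in PBS at a flow rate of 2 μL/s and 4 °C. Analytes were injected at 2.5, 5 and 10 μM. The chip was regenerated with 0.5% SDS:glycine-HCl pH 2.0 (1:1). ka, kd, Rmax, KA and KD came from a global fit of the sensorgrams.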
For orientation: SPR reads the build-up and loss of mass on a sensor chip optically.

In series [11] the target is T1, Protein smoothened. The series is described as follows: Binding affinity to recombinant human Smo receptor assessed as dissociation rate constant by SPR analysis. Put shortly: as §2
Series [12] deals with T1, Protein smoothened. The series can be described thus: Binding affinity to recombinant human Smo receptor assessed as maximum response at equilibrium by SPR analysis. Put shortly: as §2
In series [13] the target is T1, Protein smoothened. The series is described as follows: Binding affinity to recombinant human Smo receptor assessed as association constant at equilibrium by SPR analysis.
For series [14], the target named is T1, Protein smoothened. The series can be described thus: Binding affinity to recombinant human Smo receptor assessed as dissociation constant at equilibrium by SPR analysis.
Series [15] can be described thus: Acute toxicity in Kunming mouse assessed as mortality at 5000 mg/kg, ig observed for 14 days relative to control. Type of series: organism-based. As to conditions: in vivo, po, read-out: Activity. Put shortly:
(§3)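 Kunming mice, groups of 5 female and 5 male per dose, dosed once by gavage at graded doses; mortality recorded over 14 days as dead/treated and percent. LD50 derived by improved Karber's method: LD50 = lg^-1[xm − i(ΣP − 0.5)], xm log of maximal dose, i log ratio of neighbouring doses; 95% confidence intervals given.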

Series [16] in a line: Acute toxicity in Kunming mouse assessed as lethality through intragastric administration observed for 14 days. As to conditions: in vivo, po. Put shortly: as §3
Series [17] deals with MCF-10A. The series is described as follows: Cytotoxicity against human MCF10A cells assessed as cell viability incubated for 72 hrs measured by MTT assay. Format: cell-based. Put shortly:
as §1

Series [18] concerns MDA-MB-468. The series can be described thus: Inhibition of hedgehog pathway in human MDA-MB-468 cells assessed as decrease in Smo protein levels in cilia at 28 uM incubated for 24 hrs by immunostaining based confocal microscopic analysis. Format: cell-based. Put shortly: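 MDA-MB-468 cells were treated at 28 μM for 24 h with or without SAG. Cilia were immunostained for acetylated α-tubulin and Smo and imaged by confocal microscopy. Comparisons were made against DMSO and against SAG alone.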

Series [19] in a line: Acute toxicity in Kunming mouse assessed as mortality at 741 mg/kg, ig observed for 14 days relative to control. Format: organism-based. As to conditions: in vivo, po, read-out: Activity. Put shortly: as §3
The nature of series [20]: Acute toxicity in Kunming mouse assessed as mortality at 1111 mg/kg, ig observed for 14 days relative to control. Format: organism-based. The note with it: in vivo, po, read-out: Activity. The method, boiled down:
as §3

The nature of series [21]: Acute toxicity in Kunming mouse assessed as mortality at 1778 mg/kg, ig observed for 14 days relative to control. Format: organism-based. The note with it: in vivo, po, read-out: Activity. The method, boiled down: as §3
A short description of series [22]: Acute toxicity in Kunming mouse assessed as mortality at 2667 mg/kg, ig observed for 14 days relative to control. As to conditions: in vivo, po, read-out: Activity. Format: organism-based. Put shortly: as §3
The nature of series [23]: Acute toxicity in Kunming mouse assessed as mortality at 4000 mg/kg, ig observed for 14 days relative to control. Type of series: organism-based. As to conditions: in vivo, po, read-out: Activity. Put shortly:
as §3

A short description of series [24]: Toxicity in BALB/c mouse xenografted with human MDA-MB-468 cells assessed as body weight at 80 to 100 mg/kg, ig measured every day for 21 day. Type of series: organism-based. The note with it: in vivo, po, 504 h. The method, boiled down:
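Female BALB/c nude mice, 6–8 weeks, given 1.0×10^7 MDA-MB-468 cells s.c. in right posterior flank; at 100 mm3 tumours, randomized into groups of five. Daily gavage at 80 or 100 mg/kg in saline with 0.1% Tween 80, or vehicle alone; body weight recorded daily, tumour volume every 2 days; sacrificed day 21.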

T1 sequence (Q99835 whole entry): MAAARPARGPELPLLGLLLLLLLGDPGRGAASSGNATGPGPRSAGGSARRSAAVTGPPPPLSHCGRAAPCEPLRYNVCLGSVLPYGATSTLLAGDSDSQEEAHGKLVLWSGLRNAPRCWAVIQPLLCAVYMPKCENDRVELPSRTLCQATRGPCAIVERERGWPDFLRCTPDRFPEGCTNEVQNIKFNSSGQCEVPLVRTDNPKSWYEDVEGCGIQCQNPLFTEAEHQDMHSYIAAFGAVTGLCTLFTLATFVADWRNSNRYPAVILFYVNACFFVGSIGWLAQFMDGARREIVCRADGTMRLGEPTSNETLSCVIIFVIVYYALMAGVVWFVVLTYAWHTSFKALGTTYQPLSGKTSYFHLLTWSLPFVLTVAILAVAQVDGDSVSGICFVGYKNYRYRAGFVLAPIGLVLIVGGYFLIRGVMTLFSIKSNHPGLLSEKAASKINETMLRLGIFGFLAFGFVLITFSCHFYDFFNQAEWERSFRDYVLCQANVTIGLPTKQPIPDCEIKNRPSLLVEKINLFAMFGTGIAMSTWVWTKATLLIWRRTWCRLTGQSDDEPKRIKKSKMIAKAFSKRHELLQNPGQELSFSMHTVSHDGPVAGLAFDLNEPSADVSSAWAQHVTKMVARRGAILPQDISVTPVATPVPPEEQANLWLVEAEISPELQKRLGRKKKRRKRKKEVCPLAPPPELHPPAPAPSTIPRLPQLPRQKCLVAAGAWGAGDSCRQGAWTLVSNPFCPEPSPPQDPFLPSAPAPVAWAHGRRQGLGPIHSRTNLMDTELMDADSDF

With `O=C(Nc1ccc(Cl)c(-c2nnc3c(Cl)cccn23)c1)c1cccc(Cl)c1`, the IC50 was found to be 30.2 µM in series [1]; 0.102 µM in series [2]; 54.8 µM in series [3]; 66.1 µM in [4]; 71.9 µM in series [5]; 52.7 µM in series [6]. Moreover, the IC50 in series [7] is 43.1 µM; in series [8], 68.4 µM; in series [9], greater than 100 µM. Further, the Ka in [10] was determined as 101 M⁻¹ s⁻¹. The Kdiss in series [11] amounted to 1.23 ×10⁻³ /s. Further, the Rmax in [12] is 41.2 RU. Moreover, the KA in [13] turned out to be 8.21 ×10⁴ /M. For the same compound, the Kd in series [14] is 12.1 µM. Besides, the mortality at 336 h in series [15] was 0%. In addition, the LD50 at 336 h in series [16] was greater than 5000 mg/kg.

For `CS(=O)(=O)c1ccc(C(=O)Nc2ccc(Cl)c(-c3ccccn3)c2)c(Cl)c1` [VISMODEGIB], the IC50 in [1] was greater than 100 µM; in [2] it was 0.1 µM; in series [3], 79 µM; in series [4], greater than 100 µM; in series [5] it was greater than 100 µM; in [6] it was greater than 100 µM. Also, the IC50 is greater than 100 µM in series [7], 93 µM in series [8], 61.7 µM in [9] and 89.5 µM in series [17]. For the same compound, the Ka in [10] turned out to be 179 M⁻¹ s⁻¹. In addition, in series [11], the Kdiss was found to be 0.0174 ×10⁻³ /s. For the same compound, the Rmax in [12] was 4.63 RU. Further, the inhibition entry in series [18] was “Active”. The mortality at 336 h stood at 10% in [19]; 30% in series [20]; 50% in series [21]; 60% in series [22]; 80% in [23]. In series [16], the LD50 at 336 h is 2010 mg/kg. Moreover, the Activity entry in series [24] is “Non-Toxic”.

On to `O=C(Nc1ccc(Cl)c(-c2nnc3c(Cl)cccn23)c1)c1ccc(C(F)(F)F)cc1F`, for which the IC50 was 70.8 µM in [1]; 0.096 µM in [2]; 22.3 µM in [3]; greater than 100 µM in series [4]; 62.8 µM in series [5]; greater than 100 µM in [6]. For the same compound, the results for the IC50 in [7], in series [8] and in series [9] were greater than 100 µM, 41.2 µM and 61.9 µM, respectively. In series [10], the Ka was 111 M⁻¹ s⁻¹. The Kdiss in series [11] turned out to be 1.51 ×10⁻³ /s. Moreover, the Rmax in [12] is 49.2 RU. Also, the KA in series [13] amounted to 7.35 ×10⁴ /M. The Kd in series [14] was 13.6 µM.

As for `O=C(Nc1ccc(Cl)c(-c2nnc3c(Cl)cccn23)c1)c1ccc(C(F)(F)F)nc1Cl`, the IC50 in series [1] is 87.6 µM; in series [2], 0.093 µM; in [3] it was 46 µM; in series [4], greater than 100 µM; in series [5], greater than 100 µM; in [6], 46.8 µM. In addition, the IC50 in series [7] is greater than 100 µM; in series [8], 48.3 µM; in series [9], 86.3 µM. Also, the Ka in series [10] was determined as 260 M⁻¹ s⁻¹. For the same compound, in series [11], the Kdiss was found to be 0.00275 ×10⁻³ /s. For the same compound, the Rmax in series [12] was found to be 8.44 RU. Further, the KA in series [13] was 9.43 ×10⁷ /M. Further, the Kd in series [14] worked out at 0.0106 µM.

By IC50 is commonly meant the concentration that inhibits the measured activity by half. One may read the Kd as the concentration at which binding is half-saturated. A word on the LD50: it is the dose expected to kill half of the subjects tested.
